Screens: PubChem, Johns Hopkins Ion Channel Center
In the library only some 2.3% were active in any assay of this set; here they are far more common.
TRPC4 inh: inhibitors of mouse TRPC4 channel, primary screen, Fluo4 calcium, HEK293 TRPC4beta/mu-opioid cells. Short transient receptor potential channel 4 (Mus musculus), Q9QUQ5. DAMGO-evoked Fluo4 calcium flux; stronger effect = lower value. B-score at 10 µM. 300,000 compounds, 0.39% hits. AID 2247, 2010;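 active = B-score over 3 SD under the library average, no early fluorescence shift, positive overall ratio signal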
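Assay system: TRPC4beta/mu-opioid receptor HEK293 cell line; compound dosing: single concentration per test compound; detection: Fluo4 Ca2+ flux fluorescence; evaluation: per-well B score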
TRPC6 inh: mouse TRPC6 channel inhibitors, primary screen, cell-based, HEK293, membrane potential dye. Short transient receptor potential channel 6 (Mus musculus), Q61143. ACh-evoked depolarization; stronger effect = lower value. B-score at 10 µM. 310,000 compounds, 1.1% hits;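 active = B-score under library mean minus 3 SD, initial fluorescence not abnormally high, positive integrated signal ratio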;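 note: B-score derived from integrated fluorescence ratio over the kinetic read; more negative B-score means stronger inhibition of depolarization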
Target sequence (Q61143 whole entry, looked up): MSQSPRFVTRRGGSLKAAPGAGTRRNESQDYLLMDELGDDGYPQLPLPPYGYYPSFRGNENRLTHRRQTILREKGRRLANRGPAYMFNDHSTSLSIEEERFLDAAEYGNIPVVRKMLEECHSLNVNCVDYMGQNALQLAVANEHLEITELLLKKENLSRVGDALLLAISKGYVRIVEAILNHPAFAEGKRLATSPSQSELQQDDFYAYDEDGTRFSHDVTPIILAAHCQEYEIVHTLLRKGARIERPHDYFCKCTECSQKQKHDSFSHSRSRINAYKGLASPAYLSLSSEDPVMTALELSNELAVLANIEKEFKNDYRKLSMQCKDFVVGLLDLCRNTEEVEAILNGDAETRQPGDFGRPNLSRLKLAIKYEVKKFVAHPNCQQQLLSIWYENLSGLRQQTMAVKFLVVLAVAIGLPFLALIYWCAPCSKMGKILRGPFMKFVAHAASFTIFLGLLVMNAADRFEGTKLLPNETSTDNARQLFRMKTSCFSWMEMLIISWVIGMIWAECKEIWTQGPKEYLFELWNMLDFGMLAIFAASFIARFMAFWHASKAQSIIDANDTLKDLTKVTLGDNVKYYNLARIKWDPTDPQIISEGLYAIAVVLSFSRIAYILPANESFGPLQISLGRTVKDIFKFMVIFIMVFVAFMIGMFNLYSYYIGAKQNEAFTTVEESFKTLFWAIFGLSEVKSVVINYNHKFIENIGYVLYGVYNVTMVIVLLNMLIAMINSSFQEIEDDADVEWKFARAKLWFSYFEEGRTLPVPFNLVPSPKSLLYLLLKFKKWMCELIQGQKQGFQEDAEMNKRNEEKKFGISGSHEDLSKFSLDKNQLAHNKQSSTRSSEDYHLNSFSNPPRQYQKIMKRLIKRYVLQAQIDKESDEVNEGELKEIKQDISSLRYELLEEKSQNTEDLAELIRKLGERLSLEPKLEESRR
TRPC4 agonist: activators of mouse TRPC4 channel, primary screen, Fluo4 calcium, HEK293 TRPC4beta/mu-opioid cells. Fluo4 calcium fluorescence; stronger effect = higher value. B-score at 10 µM. 310,000 compounds, 0.49% hits. AID 2237, 2010;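 active = B-score above 5 SD of library B-scores, and initial fluorescence ratio not above library mean plus 5 SD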;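 note: positive B-score marks a calcium rise read as TRPC4 activation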
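Assay system – TRPC4beta and mu-opioid receptor HEK293 stable cells · Measured by – Fluo4 fluorescence, kinetic · Schedule – dye loading 45 min room temperature, 110 s kinetic read · Read-out – B-scored integrated calcium fluorescence ratio · Controls – buffer and maximal DAMGO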
TRPC6 activator: mouse TRPC6 channel activators, primary screen, cell-based, HEK293, membrane potential dye; HEK293-TRPC6 membrane potential dye fluorescence; stronger effect = higher value; Short transient receptor potential channel 6 (Mus musculus), Q61143; B-score at 10 µM; 310,000 compounds, 0.13% hits;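 active = B-score of the integrated fluorescence ratio above library mean plus 3 SD, and starting fluorescence ratio within library mean plus 5 SD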;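 note: higher score means more depolarization so channel activation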
TRPC4 PAM: positive allosteric modulators of TRPC4, primary screen, cell-based, mouse TRPC4beta, HEK293 mu-opioid, Fluo-4 calcium; AID 2227, 2009; B-score at 10 µM; Short transient receptor potential channel 4 (Mus musculus), Q9QUQ5; DAMGO EC20, Fluo-4 Ca2+ flux; stronger effect = higher value; 310,000 compounds, 0.42% hits;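 active = B-score of calcium response area above 5 SD of library B-scores, with initial fluorescence ratio within 5 SD of library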;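 note: B-score of integrated fluorescence ratio over time as area under calcium response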
Numbers without * were called inactive; i = inactive.

SMILES	TRPC4 inh	TRPC6 inh	TRPC4 agonist	TRPC6 activator	TRPC4 PAM
COc1ccc(CN2CCN(Cc3cc4ccccc4o3)CC2CCO)cc1C (configuration not stated)	i	i	i	i	i
CN1CCN(c2ccccc2NC(=O)c2ccc(-c3ccc(Cl)c(Cl)c3)o2)CC1	i	i	i	i	i
CC(C)(C)c1ccc(C(=O)NNC(=O)CCC(=O)Nc2ccccc2)cc1	i	i	i	i	i
O=C(c1ccc2c3c(cccc13)CC2)C1CCCN(Cc2ccncc2)C1 (configuration not stated)	i	i	44*	i	i
CCSC1=N/C(=C\c2ccc(OC)cc2)C(=O)N1	i	i	i	i	86*
Cc1ccc2nc(/N=C(\N)NC(=O)NC3CCCCC3)nc(C)c2c1	i	i	55*	i	i
Cc1ccc2c(c1)N(CC(=O)N1CCN(C3CCCCC3)CC1)C(=O)CO2	i	i	i	i	10*
CC(=O)NC(C)c1nc2ccccc2n1CC(=O)NC(C)CCc1ccccc1 (configuration not stated)	i	i	i	i	i
Cc1cc(C(=O)C(C)OC(=O)c2cnccn2)c(C)n1-c1ccccc1 (configuration not stated)	i	i	i	i	i
Cc1ccc2nc(N(CCCN(C)C)C(=O)c3ccc(S(=O)(=O)N4CCCCCC4)cc3)sc2c1	i	i	43*	i	14*
Cc1ccc2[nH]c3c(=O)n(CCN4CCOCC4)cnc3c2c1	i	i	i	i	i
COc1ccc(OCc2ccc(/C=N\NC(=O)c3sccc3C)o2)cc1	i	i	i	i	i
CN1CCN(Cc2nc3ccccc3n2C)CC1CCO (configuration not stated)	i	i	i	i	19*
CN(CC(=O)Nc1ccc(F)cc1)C(=O)COC(=O)C1CCN(c2ccc(C(F)(F)F)cn2)CC1	-5*	i	i	i	i
Cc1cc(N2CCC(C)CC2)nc(NCc2ccccc2)n1	-6*	i	i	i	16*
CC/C(=N\NC(=O)c1ccc(N2CCCC2=O)cc1)c1ccccc1	i	i	i	i	i
CCOc1ccc(NS(=O)(=O)c2ccc(NC(=S)NC(=O)CC(C)C)cc2)cc1	i	i	i	i	22*
CC1CC(C)CN(CCCNS(=O)(=O)c2ccc3c(c2)CCN3C(=O)C2CC2)C1 (configuration not stated)	i	i	66*	i	i
Cc1cc(N2CCOCC2)nc(N2CCOCC2)n1	i	i	i	i	i
COC(=O)/C=C/c1cc(F)ccc1S(=O)(=O)NC(C)(C)C	i	i	i	i	i
OCc1ccccc1CN1CCCCCC1	i	i	i	i	i
CC(C)(c1ccccc1)c1ccc(OCCCNCCO)cc1	-6*	i	i	i	i
CCCCNCc1cc(Cl)c(OCCC)c(OCC)c1	-7*	i	i	i	i
CCNC(=S)N1CCC(C(O)(c2ccccc2)c2ccccc2)CC1	-6*	i	100*	i	i
CC(C)NC(=S)N/N=C/c1ccc2c(c1)OCCO2	i	i	i	i	i
SMILES	TRPC4 inh	TRPC6 inh	TRPC4 agonist	TRPC6 activator	TRPC4 PAM
Cn1c(=O)n(C)c2cc([N+](=O)[O-])c(N3CCN(S(C)(=O)=O)CC3)cc21	i	i	i	i	i
O=[N+]([O-])c1ccc(CN2CCN(Cc3c[nH]c4ccccc34)CC2)cc1	-6*	i	i	i	i
CC(Nc1nc(N2CCNCC2)nc2ccccc12)c1ccccc1 (configuration not stated)	i	i	103*	i	i
CCC(CC)c1nnc(NC(=O)c2c(C)nn(Cc3ccccc3Cl)c2C)s1	i	i	i	i	21*
COc1ccc(Br)cc1CN1CCCCCC1	i	i	i	i	i
CNC[C@H](Cc1ccccc1)NC[C@@H](Cc1cccc2ccccc12)NCCc1ccc(C)cc1	i	i	173*	i	i
Cc1nn(Cc2noc(C(=O)NCCc3ccccn3)n2)c(C)c1Br	i	i	82*	i	i
COCCNC(=S)N(CCc1c(C)[nH]c2ccc(F)cc12)Cc1cccnc1	i	i	i	i	i
CCOC(=O)c1cc2c(=O)n3ccccc3nc2n(Cc2ccco2)c1=NC(=O)c1cccnc1	i	i	i	i	11*
Cc1cc(C)c(C#N)c(Nc2ccc3c(c2)OCCO3)n1	i	i	i	i	i
CC(C)(CO)NCC(O)COc1ccc2c(c1)CCC2 (configuration not stated)	i	i	i	i	i
CC1(C)COCN1S(=O)(=O)c1ccc(C(=O)Nc2nnc(-c3ccc(Cl)s3)o2)cc1	-5*	i	111*	i	i
CCC(C)(C(=O)NC1CCCCC1)N(Cc1cccs1)C(=O)c1ccccn1 (configuration not stated)	-7*	i	46*	i	i
CCOc1ccc(-c2c(C(=O)N/N=C/c3ccc(OC(C)C)cc3)nnn2-c2nonc2N)cc1	i	i	i	i	i
CCCN(CCC)CCCNS(=O)(=O)c1ccc2c(c1)oc(=O)n2C	i	i	56*	i	i
CCOC(=O)C1(CCOc2ccccc2)CCN(Cc2ccc(C)o2)CC1	-6*	i	i	i	i
Cc1nnc(NC(=O)C2CSC3(C)CCC(=O)N23)s1 (configuration not stated)	i	i	i	i	i
O=[N+]([O-])c1ccc(N2CCOCC2)nc1	i	i	i	i	i
Cc1cc(/C=c2\sc3nc4ccccc4n3c2=O)c(C)n1-c1ccc(C(=O)O)cc1	i	i	i	i	i
